From ChEMBL document CHEMBL4732237, “Discovery of 4-alkoxy-2-aryl-6,7-dimethoxyquinolines as a new class of topoisomerase I inhibitors endowed with potent in vitro anticancer activity” (2021)

Assays:
[1] = test system: CCRF-CEM; test: Growth inhibition of human CCRF-CEM cells incubated for 48 hrs by sulforhodamine B assay; assay type: functional
Procedure, shortened: (§1)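 NCI five-dose screen covering 0.01–100 µM, prepared as 10-fold or ½-log dilutions from DMSO stock. Cells in RPMI 1640 with 5% FBS were exposed for 48 h at 37 °C after 24 h preincubation. Adherent cells were fixed with TCA (final 10%) and suspension cells were settled before fixing. Stain was SRB, read at 515 nm. GI50 = 50% reduction in net protein increase versus control, with Tz taken at drug addition.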

[2] = test system: K562; test: Growth inhibition of human K562 cells incubated for 48 hrs by sulforhodamine B assay; assay type: functional; procedure, shortened: as §1
[3] = test system: EKVX; test: Growth inhibition of human EKVX cells incubated for 48 hrs by sulforhodamine B assay; assay type: functional; procedure, shortened: as §1
[4] = test system: HOP-62; test: Growth inhibition of human HOP-62 cells incubated for 48 hrs by sulforhodamine B assay; assay type: functional; procedure, shortened: as §1
[5] = test system: HOP-92; test: Growth inhibition of human HOP-92 cells incubated for 48 hrs by sulforhodamine B assay; assay type: functional; procedure, shortened: as §1
[6] = test system: NCI-H322M; test: Growth inhibition of human NCI-H322M cells incubated for 48 hrs by sulforhodamine B assay; assay type: functional
Procedure, shortened: (§2)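 NCI five-dose screen (0.01–100 µM; five concentrations plus control). Cells grown in RPMI 1640/5% FBS/2 mM L-glutamine and preincubated 24 h, with time-zero plates TCA-fixed. Drug exposure 48 h at 37 °C, followed by SRB protein staining and reading at 515 nm. GI50 is the concentration at [(Ti-Tz)/(C-Tz)]×100 = 50.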

[7] = test system: NCI-H460; test: Growth inhibition of human NCI-H460 cells incubated for 48 hrs by sulforhodamine B assay; assay type: functional; procedure, shortened: as §2
[8] = test system: NCI-H522; test: Growth inhibition of human NCI-H522 cells incubated for 48 hrs by sulforhodamine B assay; assay type: functional; procedure, shortened: as §2
[9] = test system: SW-620; test: Growth inhibition of human SW-620 cells incubated for 48 hrs by sulforhodamine B assay; assay type: functional
Procedure, shortened: (§3)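 NCI five-dose assay, with drug stocks in DMSO diluted in medium to five concentrations (10-fold or ½-log series). Cells in RPMI 1640/5% FBS were pre-incubated 24 h, and time-zero plates were TCA-fixed at drug addition. After 48 h at 37 °C, cells were TCA-fixed, SRB-stained and read at 515 nm. GI50 is from [(Ti-Tz)/(C-Tz)]×100 = 50, TGI from Ti = Tz, and LC50 from [(Ti-Tz)/Tz]×100 = -50.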

[10] = test system: SF-295; test: Growth inhibition of human SF-295 cells incubated for 48 hrs by sulforhodamine B assay; assay type: functional; procedure, shortened: as §2
[11] = test system: SF-539; test: Growth inhibition of human SF-539 cells incubated for 48 hrs by sulforhodamine B assay; assay type: functional; procedure, shortened: as §2
[12] = test system: SNB-19; test: Growth inhibition of human SNB-19 cells incubated for 48 hrs by sulforhodamine B assay; assay type: functional; procedure, shortened: as §2
[13] = test system: SNB-75; test: Growth inhibition of human SNB-75 cells incubated for 48 hrs by sulforhodamine B assay; assay type: functional; procedure, shortened: as §2
[14] = test system: U-251; test: Growth inhibition of human U-251 cells incubated for 48 hrs by sulforhodamine B assay; assay type: functional; procedure, shortened: as §3
[15] = test system: LOX IMVI; test: Growth inhibition of human LOX IMVI cells incubated for 48 hrs by sulforhodamine B assay; assay type: functional; procedure, shortened: as §1
[16] = test system: SK-MEL-28; test: Growth inhibition of human SK-MEL-28 cells incubated for 48 hrs by sulforhodamine B assay; assay type: functional; procedure, shortened: as §2
[17] = test system: SK-MEL-5; test: Growth inhibition of human SK-MEL-5 cells incubated for 48 hrs by sulforhodamine B assay; assay type: functional; procedure, shortened: as §2
[18] = test system: UACC-62; test: Growth inhibition of human UACC-62 cells incubated for 48 hrs by sulforhodamine B assay; assay type: functional; procedure, shortened: as §3
[19] = test system: IGROV-1; test: Growth inhibition of human IGROV-1 cells incubated for 48 hrs by sulforhodamine B assay; assay type: functional; procedure, shortened: as §1
[20] = test system: SK-OV-3; test: Growth inhibition of human SK-OV-3 cells incubated for 48 hrs by sulforhodamine B assay; assay type: functional; procedure, shortened: as §2
[21] = test system: A498; test: Growth inhibition of human A498 cells incubated for 48 hrs by sulforhodamine B assay; assay type: functional; procedure, shortened: as §3
[22] = test system: ACHN; test: Growth inhibition of human ACHN cells incubated for 48 hrs by sulforhodamine B assay; assay type: functional; procedure, shortened: as §1
[23] = test system: CAKI-1; test: Growth inhibition of human CAKI-1 cells incubated for 48 hrs by sulforhodamine B assay; assay type: functional; procedure, shortened: as §1
[24] = test system: SN12C; test: Growth inhibition of human SN12C cells incubated for 48 hrs by sulforhodamine B assay; assay type: functional; procedure, shortened: as §2
[25] = test system: TK-10; test: Growth inhibition of human TK-10 cells incubated for 48 hrs by sulforhodamine B assay; assay type: functional; procedure, shortened: as §3
[26] = test system: PC-3; test: Growth inhibition of human PC-3 cells incubated for 48 hrs by sulforhodamine B assay; assay type: functional; procedure, shortened: as §2
[27] = test system: MCF7; test: Growth inhibition of human MCF7 cells incubated for 48 hrs by sulforhodamine B assay; assay type: functional; procedure, shortened: as §1
[28] = test system: Hs-578T; test: Growth inhibition of human HS-578T cells incubated for 48 hrs by sulforhodamine B assay; assay type: functional; procedure, shortened: as §1
[29] = test system: BT-549; test: Growth inhibition of human BT-549 cells incubated for 48 hrs by sulforhodamine B assay; assay type: functional; procedure, shortened: as §1
[30] = test system: T47D; test: Growth inhibition of human T47D cells incubated for 48 hrs by sulforhodamine B assay; assay type: functional; procedure, shortened: as §3
[31] = test system: MDA-MB-468; test: Growth inhibition of human MDA-MB-468 cells incubated for 48 hrs by sulforhodamine B assay; assay type: functional; procedure, shortened: as §1
[32] = molecular target: T1, DNA topoisomerase 1 (Homo sapiens) (UniProt P11387); test: Inhibition of recombinant human TOPO1 assessed as TOP1-DNA cleavage complexes at 1 uM using 3'-[32-P]-117 labeled bp DNA as substrate incubated for 30 mins by SDS-PAGE analysis relative to control
T1 sequence (whole entry): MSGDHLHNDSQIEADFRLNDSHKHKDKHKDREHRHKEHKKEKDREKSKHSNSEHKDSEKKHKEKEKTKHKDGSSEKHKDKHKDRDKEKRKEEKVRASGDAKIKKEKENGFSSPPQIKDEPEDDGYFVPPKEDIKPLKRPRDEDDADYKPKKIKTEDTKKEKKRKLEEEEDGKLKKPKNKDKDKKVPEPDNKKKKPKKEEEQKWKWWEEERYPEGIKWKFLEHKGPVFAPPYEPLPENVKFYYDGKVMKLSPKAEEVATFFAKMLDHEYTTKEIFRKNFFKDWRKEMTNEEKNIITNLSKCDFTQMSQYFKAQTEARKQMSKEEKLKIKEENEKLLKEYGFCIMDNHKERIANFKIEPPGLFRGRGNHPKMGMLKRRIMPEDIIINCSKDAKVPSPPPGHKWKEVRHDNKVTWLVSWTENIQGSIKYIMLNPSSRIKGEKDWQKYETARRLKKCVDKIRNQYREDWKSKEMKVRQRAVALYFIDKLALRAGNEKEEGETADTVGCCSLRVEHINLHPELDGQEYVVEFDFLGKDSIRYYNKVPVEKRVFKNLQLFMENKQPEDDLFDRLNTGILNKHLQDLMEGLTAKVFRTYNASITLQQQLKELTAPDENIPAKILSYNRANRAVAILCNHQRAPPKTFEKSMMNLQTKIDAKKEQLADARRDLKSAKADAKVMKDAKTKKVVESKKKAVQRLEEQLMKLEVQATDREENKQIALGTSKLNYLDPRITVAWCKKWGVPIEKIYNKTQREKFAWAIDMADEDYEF

SMILES | GI50 [1] [nM] | GI50 [2] [nM] | GI50 [3] [nM] | GI50 [4] [nM] | GI50 [5] [nM] | GI50 [6] [nM] | GI50 [7] [nM] | GI50 [8] [nM] | GI50 [9] [nM] | GI50 [10] [nM] | GI50 [13] [nM] | GI50 [14] [nM] | GI50 [15] [nM] | TGI [15] [nM] | GI50 [16] [nM] | GI50 [17] [nM] | GI50 [18] [nM] | GI50 [19] [nM] | GI50 [21] [nM] | GI50 [22] [nM] | also measured
COc1cc2nc(-c3ccc(C(F)(F)F)cc3)cc(OCCCN3CCCCC3)c2cc1OC | 1830 | 578 | 803 | 947 | 678 | 8700 | 595 | 2440 | 2910 | 530 | 1960 | 1100 | 162 | 355 | 1260 | 325 | 1820 | 651 | 1850 | 1200 | GI50 [11]: 2080 nM; GI50 [12]: 2820 nM; TGI [17]: 1200 nM; GI50 [20]: 2300 nM; GI50 [23]: 272 nM; GI50 [24]: 668 nM; GI50 [25]: 7800 nM; GI50 [26]: 1340 nM; GI50 [27]: 1160 nM; GI50 [28]: 2150 nM; GI50 [29]: 1480 nM; GI50 [30]: 454 nM; GI50 [31]: 1030 nM; inhibition [32]: 20%
COc1cc2nc(-c3ccc(Cl)cc3)cc(OCCCN3CCOCC3)c2cc1OC | 3350 | 2710 | 1730 | 1980 | 1360 | > 100000 | 958 | 2170 | 3570 | 1080 | 2060 | 1920 | 217 | 592 | 1520 | 832 | 2260 | 990 | 1590 | 3640 | GI50 [11]: 2990 nM; GI50 [20]: 3000 nM; GI50 [23]: 305 nM; GI50 [24]: 1300 nM; GI50 [26]: 2630 nM; GI50 [27]: 2490 nM; GI50 [28]: 2400 nM; GI50 [29]: 2590 nM; GI50 [30]: 1960 nM; GI50 [31]: 1830 nM; inhibition [32]: 50%
COc1cc2nc(-c3ccc(Cl)cc3)cc(OCCCN3CCCCC3)c2cc1OC | 2790 | 1220 | 1470 | 2370 | 1020 | 4420 | 842 | 3280 | 3090 | 1210 | 1980 | 1890 | 189 | 435 | 1450 | 1100 | 1940 | 838 | 1400 | 2450 | GI50 [11]: 2570 nM; GI50 [12]: 2980 nM; GI50 [23]: 287 nM; GI50 [24]: 946 nM; GI50 [25]: 3730 nM; GI50 [26]: 1740 nM; GI50 [27]: 1560 nM; GI50 [28]: 2110 nM; GI50 [29]: 1430 nM; GI50 [30]: 1310 nM; GI50 [31]: 1390 nM; inhibition [32]: 20%
COc1cc2nc(-c3ccc(C(F)(F)F)cc3)cc(OCCCN3CCOCC3)c2cc1OC | 2790 | 1180 | 1610 | 1670 | 1000 | 10500 | 639 | 2520 | 3510 | 349 | 2460 | 1400 | 141 | 324 | 1440 | 288 | 628 | 830 | 1510 | 2010 | GI50 [12]: 2910 nM; GI50 [20]: 5040 nM; GI50 [23]: 167 nM; GI50 [24]: 675 nM; GI50 [25]: 13900 nM; GI50 [26]: 2190 nM; GI50 [27]: 1550 nM; GI50 [28]: 2250 nM; GI50 [29]: 5000 nM; GI50 [30]: 654 nM; GI50 [31]: 1240 nM; inhibition [32]: 50%
